Assay results from ChEMBL document CHEMBL2010780, “Pyridine Carboxamides: Potent Palm Site Inhibitors of HCV NS5B Polymerase” (ACS Med Chem Lett, 2010).
Calls of active or inactive are those of the source. No cut-off for these calls is given here.

Assays:
[1] = Cytotoxicity against human HuH7 cells after 3 days by MTS assay; format: cell-based, Huh-7
Procedure, shortened: (§1)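 Each value is the mean of duplicate experiments run on two separate weighings of compound.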

[2] = system: Hepatitis C virus genotype 3; experiment: Inhibition of Hepatitis C virus genotype 3 NS5B Cdelta21 polymerase up to 10 uM
Hepatitis C virus [3] = experiment: Ratio of IC50 for Hepatitis C virus genotype 1b Con1 NS5B Cdelta21 polymerase palm site 1 G554D mutant to IC50 for Hepatitis C virus genotype 1b Con1 NS5B Cdelta21 polymerase; parameters: species or system Hepacivirus hominis
Hepatitis C virus [4] = experiment: Ratio of IC50 for Hepatitis C virus genotype 1b Con1 NS5B Cdelta21 polymerase palm site 2 C316N mutant to IC50 for Hepatitis C virus genotype 1b Con1 NS5B Cdelta21 polymerase; parameters: species or system Hepacivirus hominis
Hepatitis C virus [5] = experiment: Inhibition of Hepatitis C virus genotype 1b Con1 NS5B Cdelta21 polymerase-mediated RNA synthesis at elongation phase after 22 hrs by single round elongation assay; conditions: Hepacivirus hominis
Procedure, shortened: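 Single-cycle assay measuring elongation from NS5B enzyme–primer–template complexes that were preformed before elongation.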

Hepatitis C virus [6] = experiment: Ratio of IC50 for Hepatitis C virus genotype 1b Con1 NS5B Cdelta21 polymerase palm site 2 C316Y mutant to IC50 for Hepatitis C virus genotype 1b Con1 NS5B Cdelta21 polymerase; parameters: species or system Hepacivirus hominis
Hepatitis C virus [7] = experiment: Ratio of IC50 for Hepatitis C virus genotype 1b Con1 NS5B Cdelta21 polymerase thumb site 1 P495L mutant to IC50 for Hepatitis C virus genotype 1b Con1 NS5B Cdelta21 polymerase; parameters: species or system Hepacivirus hominis
[8] = system: Hepatitis C virus genotype 4; experiment: Inhibition of Hepatitis C virus genotype 4 NS5B Cdelta21 polymerase up to 10 uM
Hepacivirus hominis [9] = experiment: Ratio of IC50 for Hepatitis C virus subtype 1a H77 NS5B Cdelta21 polymerase to IC50 for Hepatitis C virus genotype 1b Con1 NS5B Cdelta21 polymerase
Hepatitis C virus [10] = experiment: Inhibition of Hepatitis C virus genotype 1b Con1 NS5B Cdelta21 polymerase-mediated RNA synthesis at initiation phase after 15 mins by primer extension assay; conditions: Hepacivirus hominis
Hepatitis C virus [11] = experiment: Ratio of IC50 for Hepatitis C virus genotype 1b Con1 NS5B Cdelta21 polymerase thumb site 2 M423T mutant to IC50 for Hepatitis C virus genotype 1b Con1 NS5B Cdelta21 polymerase; parameters: species or system Hepacivirus hominis
Hepacivirus hominis [12] = experiment: Ratio of IC50 for Hepatitis C virus subtype 1b BK NS5B Cdelta21 polymerase to IC50 for Hepatitis C virus genotype 1b Con1 NS5B Cdelta21 polymerase
[13] = system: Hepatitis C virus genotype 2; experiment: Inhibition of Hepatitis C virus genotype 2 NS5B Cdelta21 polymerase up to 10 uM
Hepatitis C virus [14] = experiment: Ratio of IC50 for Hepatitis C virus genotype 1b Con1 NS5B Cdelta21 polymerase palm site 1 M414T mutant to IC50 for Hepatitis C virus genotype 1b Con1 NS5B Cdelta21 polymerase; parameters: species or system Hepacivirus hominis
Hepatitis C virus [15] = experiment: Antiviral activity against Hepatitis C virus genotype 1b Con1 infected in human HuH7 cells assessed as inhibition of viral RNA replication after 3 by real time PCR analysis; format: functional, organism-based, Hepacivirus hominis, Huh-7; conditions: Hepatitis C virus, Con1, Huh-7; read-out: EC50; procedure, shortened: as §1
[16] = Ratio of CC50 for human HuH7 cells to EC50 for Hepatitis C virus genotype 1b Con1; parameters: species or system Huh-7
[17] = Inhibition of Hepatitis C virus genotype 1b Con1 NS5B Cdelta21 polymerase assessed as incorporation of [33P]-CTP into heteropolymer RNA template after 2 hrs; parameters: species or system Hepacivirus hominis; conditions: Con1, 2 h; procedure, shortened: as §1

Compound	CC50 at 72 h [1]	inhibition [2]	Ratio IC50 (Hepatitis C virus [3])	Ratio IC50 (Hepatitis C virus [4])	inhibition (Hepatitis C virus [5])	Ratio IC50 (Hepatitis C virus [6])	Ratio IC50 (Hepatitis C virus [7])	inhibition [8]	Ratio IC50 (Hepacivirus hominis [9])	inhibition (Hepatitis C virus [10])	Ratio IC50 (Hepatitis C virus [11])	Ratio IC50 (Hepacivirus hominis [12])	inhibition [13]	Ratio IC50 (Hepatitis C virus [14])	EC50 (Hepatitis C virus [15])	Ratio CC50/EC50 [16]	IC50 [17]
Cc1ncccc1C(=O)Nc1ccc(C(C)C)cc1N1CCN(c2ncnc3ccsc23)CC1	15000 nM	inactive	4	3	inactive	>300	1	inactive	140	Active	1	14	inactive	21	700 nM	>20	14 nM
Cc1ncccc1C(=O)Nc1ccc(C(C)C)cc1N1CCN(c2cnccn2)CC1	22000 nM														2800 nM	10	520 nM
Cc1ncccc1C(=O)Nc1ccc(C(C)C)cc1N1CCN(c2ncnc3[nH]ccc23)CC1	> 10000 nM	inactive	8	4		>300	1	inactive	270		1	27	inactive	27	3000 nM		32 nM
